Publication PMC11645202 (Bioorganic & medicinal chemistry, 2024)
Where two headings read alike, the source gives them in different places. Marks after values point to notes of the source that are not given here.

Tests used:
[1] = tested on: MCF-7 human breast carcinoma cells; test: MCF-7 cell proliferation assay; format: cell-based
Method in brief: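 MCF-7 human breast carcinoma cells grown 24 h without drug, then 48 h with varying concentrations of test compound. Growth read as total cell protein by sulforhodamine B staining; IC50 taken as concentration inhibiting cell growth.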

A-10 cells [2] = test: Cellular microtubule loss by indirect immunofluorescence; format: cell-based; settings: 20 μM compound 8c; 15 μM compound 13; 2.5 μM compound 18 (Figure 5)
[3] = tested on: pancreatic cancer cells (MiaPaca-2); test: Cytotoxicity in pancreatic cancer cells, Promega CellTiter assay kit; format: cell-based
tubulin [4] = test: Inhibition of tubulin polymerization; format: biochemical; settings: for IC50: read-out: Tubulin Assembly IC50, tubulin at 10 μM
[5] = tested on: colon cancer cell line HCT-16; test: Cytotoxicity in colon cancer cells, Promega CellTiter assay kit; format: cell-based
[6] = tested on: MCF-7 human breast carcinoma cells; settings: read-out: MCF-7 IC50; inhibition of growth; cited from earlier work
tubulin [7] = settings: compound 5 μM, cited from earlier work
A-10 cells [8] = settings: read-out: A-10 EC50 (cellular microtubule loss); cited from earlier work

COc1ccc(C(=O)c2cc(OC)c(OC)c(OC)c2)cc1B(O)O [Compound 18, [2-Methoxy-5-(3,4,5-trimethoxybenzoyl)phenyl]boronic acid]
cytotoxicity in MCF-7 cells (in words) [1]: mid-nanomolar cytotoxicity
effects on interphase microtubules in A-10 cells (A-10 cells [2]): disrupted microtubules and loss of the microtubule network
activity in MiaPaca-2 (in words) [3]: potency comparable to that of CA-4 and phenstatin

COc1cc(/C=C\c2cnc(OC)c(B(O)O)c2)cc(OC)c1OC [Compound 13, {2-Methoxy-5-[(Z)-2-(3,4,5-trimethoxyphenyl)vinyl]pyridin-3-yl}boronic acid]
lower potency compared to 1 in inhibiting tubulin polymerization (tubulin [4]; relative to compound 1): 20 fold
cytotoxicity in MCF-7 cells (in words) [1]: mid-nanomolar cytotoxicity
lower activity compared to 1 in inhibition of MCF-7 cell proliferation ([1]; relative to compound 1): 23 fold
effects on interphase microtubules in A-10 cells (A-10 cells [2]): disrupted microtubules and loss of the microtubule network
IC50 ([5]; HCT16, read-out: IC50 in HCT-16): < 5000 nM

COc1cc(/C=C\c2ccc(B(O)O)cc2)cc(OC)c1OC [Compound 8c, {4-[(Z)-2-(3,4,5-trimethoxyphenyl)vinyl]phenyl}boronic acid]
effects on interphase microtubules in A-10 cells (A-10 cells [2]): disrupted microtubules and loss of the microtubule network

COc1cc(C(=O)c2cnc(OC)c(B(O)O)c2)cc(OC)c1OC [Compound 22, [2-Methoxy-5-(3,4,5-trimethoxybenzoyl)pyridin-3-yl]boronic acid]
IC50 (tubulin [4]): > 40000 nM
activity (in words) (tubulin [4]; tubulin-based assays): no activity
activity in HCT-16 (in words) [5]: dramatically reduced activity
activity in MiaPaca-2 (in words) [3]: dramatically reduced activity

COc1cc(/C=C\c2ccccc2B(O)O)cc(OC)c1OC [Compound 8a, {2-[(Z)-2-(3,4,5-trimethoxyphenyl)vinyl]phenyl}boronic acid]
IC50 (tubulin [4]): > 40000 nM
activity in MiaPaca-2 (in words) [3]: potency comparable to that of CA-4 and phenstatin

COc1ccc(C(=O)c2cc(OC)c(OC)c(OC)c2)cc1O [Phenstatin, reference compound]
IC50 [6]: 440 ± 70 nM
[3H]Colchicine Binding inhibition (tubulin [7]): 86^f %

COc1ccc(/C=C\c2cc(OC)c(OC)c(OC)c2)cc1B(O)O [Compound 1]
IC50 [6]: 17 ± 5 nM
[3H]Colchicine Binding inhibition (tubulin [7]; tubulin 1 μM, [3H]colchicine 5 μM): 79 ± 2^e %

COc1ccc(/C=C\c2cc(OC)c(OC)c(OC)c2)cc1O [CA-4, Combretastatin A-4]
IC50 [6]: 32 ± 20 nM
EC50 (A-10 cells [8]): < 25 nM
